Results from ChEMBL document CHEMBL2057168, “(1aR,5aR)1a,3,5,5a-Tetrahydro-1H-2,3-diaza-cyclopropa[a]pentalene-4-carboxylic acid (MK-1903): a potent GPR109a agonist that lowers free fatty acids in humans” (J Med Chem, 2012).
Activity calls are given as the source filed them. The rule behind the calls is not given here.

What was measured:
[1] = Apparent half life in human at 50 mg, po BID administered on day 1 followed by 2-day wash out period after which dosing continued up to day 11 measured on day 11; assay type: ADME, organism-based; settings: in vivo, read-out: t1/2(app) (converted)
Method in brief: (§1)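 Double-blind, placebo-controlled, randomized dose-escalation study in healthy male volunteers, six cohorts of eight (six active, two placebo). Oral dose on day 1, two-day washout, then dosing days 4–11; the 200 mg qd cohort was titrated over days 1–4. Venous blood taken predose and at 0.5–12 h on days 1, 4 and 11; plasma drug measured. τ 12 h (bid), 24 h (qd), 8 h (tid), 6 h (qid).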

[2] = Cmax in human at 150 mg, po BID administered on day 1 followed by 2-day wash out period after which dosing continued up to day 11 measured on day 1; assay type: ADME, organism-based; design: dose 150 mg, route oral; settings: in vivo; method in brief: as §1
[3] = Cmax in human at 175 mg, po QID administered on day 1 followed by 2-days wash out period after which dosing continued up to day 11 measured on day 1; assay type: ADME, organism-based; design: dose 175 mg, route oral; settings: in vivo
Method in brief: (§2)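 Healthy male volunteers took part in a double-blind, randomized, placebo-controlled dose-escalation study, with cohorts of 8 (6 on drug, 2 on placebo). Each subject got an oral dose on day 1, then a 2-day washout, then dosing on days 4–11. The 200 mg qd group was titrated over days 1–4. Venous plasma was sampled predose and 0.5–12 h postdose on days 1, 4 and 11, and predose on days 5–10 for troughs.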

[4] = Tmax in human at 150 mg, po BID administered on day 1 followed by 2-day wash out period after which dosing continued up to day 11 measured on day 1; assay type: ADME, organism-based; settings: in vivo
Method in brief: (§3)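 Double-blind, placebo-controlled, randomized multiple oral dose study in healthy male volunteers (cohorts of eight; six active, two placebo). Dose given on day 1, then a two-day washout, then dosing days 4–11; for the QD arm, subjects were titrated over days 1–4. Venous plasma sampled predose and 0.5, 1, 1.5, 2, 4, 6, 8, 10, 12 h postdose on days 1, 4 and 11. Tmax reported as median (min–max).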

[5] = AUC (0 to 8 hrs) in human at 150 mg, po TID administered on day 1 followed by 2-days wash out period after which dosing continued up to day 11 measured on day 11; assay type: ADME, organism-based; design: time < 8 hr, dose 150 mg, route oral; settings: plasma; method in brief: as §1
[6] = Tmax in human at 100 mg, po BID administered on day 1 followed by 2-day wash out period after which dosing continued up to day 11 measured on day 11; assay type: ADME, organism-based; settings: in vivo; method in brief: as §3
[7] = AUC (0 to 12 hrs) in human at 150 mg, po BID administered on day 1 followed by 2-day wash out period after which dosing continued up to day 11 measured on day 4; assay type: ADME, organism-based; design: dose 150 mg, time < 12 hr, route oral; settings: plasma; method in brief: as §1
[8] = Cmax in human at 50 mg, po BID administered on day 1 followed by 2-day wash out period after which dosing continued up to day 11 measured on day 11; assay type: ADME, organism-based; design: dose 50 mg, route oral; settings: in vivo; method in brief: as §2
Homo sapiens [9] = assay: Toxicity in human assessed as occurrence of flushing at 5 to 200 mg, po administered as single dose; assay type: organism-based; settings: in vivo
[10] = AUC (0 to 6 hrs) in human at 175 mg, po QID administered on day 1 followed by 2-days wash out period after which dosing continued up to day 11 measured on day 1; assay type: ADME, organism-based; design: time < 6 hr, dose 175 mg, route oral; settings: plasma; method in brief: as §1
Rattus norvegicus [11] = assay: Dose normalized Cmax in Sprague-Dawley rat at 10 mg/kg, po; assay type: ADME, organism-based; design: dose 10 mg/kg, route oral; settings: in vivo
Method in brief: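 Male Sprague-Dawley rats were dosed at 10 mg/kg po or 2 mg/kg iv in 80% PEG400/20% phosphate-buffered saline, fasted overnight before the oral dose. Jugular blood was sampled serially from 0.25 to 21 h over 24 h, and heparinized plasma was prepared. Drug was assayed by HPLC/MS/MS (quantitation range 1–2000 ng/mL).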

[12] = Tmax in human at 50 mg, po BID administered on day 1 followed by 2-day wash out period after which dosing continued up to day 11 measured on day 11; assay type: ADME, organism-based; settings: in vivo; method in brief: as §3
Homo sapiens [13] = assay: Antidyslipidemic activity in human assessed as decrease in free fatty acid level 150 mg, po TID administered on day 1 followed by 2-days wash out period after which dosing continued up to day 11 measured on day 4 and 11; assay type: functional, organism-based
Method in brief: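 Healthy male volunteers in a randomized, double-blind, placebo-controlled multiple-dose study, six active and two placebo subjects per cohort. Oral dosing on day 1, two-day washout, then days 4–11, with titration over days 1–4 for the qd arm.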

Homo sapiens [14] = assay: Toxicity in human assessed as occurrence of flushing at 10 to >10 mg administered as single dose; assay type: organism-based; settings: in vivo
Method in brief: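 Healthy volunteers scored subject-reported flushing with a flushing symptoms questionnaire after single oral doses and during repeat divided daily dosing.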

[15] = Volume of distribution in dog; assay type: ADME, organism-based, Canis lupus familiaris; settings: in vivo
Cytochrome P450 3A4 = Cytochrome P450 3A4 (Homo sapiens, UniProt P08684); assay: Activity at CYP3A4; assay type: ADME
Cytochrome P450 3A4, sequence (P08684 whole entry): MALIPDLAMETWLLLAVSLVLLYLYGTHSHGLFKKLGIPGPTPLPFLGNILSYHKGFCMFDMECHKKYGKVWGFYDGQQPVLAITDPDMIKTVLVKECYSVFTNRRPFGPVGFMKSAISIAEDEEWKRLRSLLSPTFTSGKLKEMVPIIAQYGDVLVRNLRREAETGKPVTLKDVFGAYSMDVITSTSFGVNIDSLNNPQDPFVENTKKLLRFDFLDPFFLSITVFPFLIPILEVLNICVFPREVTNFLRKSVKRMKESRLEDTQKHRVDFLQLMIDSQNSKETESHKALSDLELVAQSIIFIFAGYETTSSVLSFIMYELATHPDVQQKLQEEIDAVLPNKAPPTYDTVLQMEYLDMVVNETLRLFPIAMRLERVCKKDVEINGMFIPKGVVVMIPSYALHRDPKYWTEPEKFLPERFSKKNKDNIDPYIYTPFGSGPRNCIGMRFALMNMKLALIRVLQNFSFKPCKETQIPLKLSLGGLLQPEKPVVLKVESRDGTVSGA

[16] = AUC (0 to 6 hrs) in human at 175 mg, po QID administered on day 1 followed by 2-days wash out period after which dosing continued up to day 11 measured on day 11; assay type: ADME, organism-based; design: time < 6 hr, dose 175 mg, route oral; settings: plasma; method in brief: as §1
[17] = Tmax in human at 150 mg, po BID administered on day 1 followed by 2-day wash out period after which dosing continued up to day 11 measured on day 4; assay type: ADME, organism-based; settings: in vivo; method in brief: as §3
[18] = Cmin in human at 150 mg, po TID administered on day 1 followed by 2-days wash out period after which dosing continued up to day 11 measured on day 4 at 8 hrs; assay type: ADME, organism-based; settings: in vivo, read-out: Cmin; method in brief: as §2
[19] = Terminal half life in rhesus monkey; assay type: ADME, organism-based, Macaca mulatta; settings: in vivo, read-out: beta t1/2 (converted)
Homo sapiens [20] = assay: Antidyslipidemic activity in dyslipidemia patient assessed as change in triglyceride level at 150 mg administered TID during four week study relative to control; assay type: functional
[21] = AUC (0 to 12 hrs) in human at 50 mg, po BID administered on day 1 followed by 2-day wash out period after which dosing continued up to day 11 measured on day 1; assay type: ADME, organism-based; design: dose 50 mg, time < 12 hr, route oral; settings: plasma; method in brief: as §1
Rattus norvegicus [22] = assay: Antidyslipedic activity in fasted Sprague-Dawley rat assessed as decrease in free fatty acid level at 0.001 mg/kg, po by NEFA C-free fatty acid assay; assay type: functional, organism-based; design: dose 0.001 mg/kg
Method in brief: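 Male Sprague-Dawley rats fasted, compound by oral gavage, serial plasma sampling after dosing for free fatty acids over a time course; vehicle-dosed control group.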

[23] = Tmax in human at 150 mg, po TID administered on day 1 followed by 2-days wash out period after which dosing continued up to day 11 measured on day 1; assay type: ADME, organism-based; settings: in vivo; method in brief: as §3
[24] = Cmin in human at titreated dose from day 1 to 4 followed by 200 mg, po QD administered up to day 11 measured on day 11 at 12 hrs; assay type: ADME, organism-based; settings: in vivo, read-out: Cmin; method in brief: as §2
[25] = AUC (0 to 12 hrs) in human at 100 mg, po BID administered on day 1 followed by 2-day wash out period after which dosing continued up to day 11 measured on day 1; assay type: ADME, organism-based; design: dose 100 mg, time < 12 hr, route oral; settings: plasma; method in brief: as §1
[26] = AUC (0 to 8 hrs) in human at 150 mg, po TID administered on day 1 followed by 2-days wash out period after which dosing continued up to day 11 measured on day 1; assay type: ADME, organism-based; design: time < 8 hr, dose 150 mg, route oral; settings: plasma
Method in brief: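 Healthy male volunteers, double-blind placebo-controlled randomized dose escalation; cohorts of eight (six active, two placebo). Oral dose on day 1, two-day washout, then dosing days 4–11. Venous blood predose and 0.5, 1, 1.5, 2, 4, 6, 8, 10, 12 h postdose on days 1, 4 and 11 for plasma drug; dosing interval (τ) 12 h for BID, 8 h for TID; Ctrough taken at end of interval.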

O=C(O)c1n[nH]c2c1C[C@H]1C[C@@H]21
half-life [1]: 1.9 h
Cmax [2]: 41.2 nM
Cmax [3]: 52.6 nM
Tmax [4]: 1.25 h
AUC at 8 h [5]: 0.0879 µM·h
Tmax [6]: 0.5 h
AUC at 12 h [7]: 0.0803 µM·h
Cmax [8]: 16.2 nM
Activity (Homo sapiens [9]): Toxic
AUC at 6 h [10]: 0.13 µM·h
Cmax/dose (Rattus norvegicus [11]): 3.7 µM·kg/mg
Tmax [12]: 0.5 h
Activity (Homo sapiens [13]): Active
Activity (Homo sapiens [14]): Toxic
Vd [15]: 0.41 L/kg
Activity (Cytochrome P450 3A4): Not Active
AUC at 6 h [16]: 0.123 µM·h
Tmax [17]: 1.5 h
concentration at 8 h [18]: 0.583 nM
half-life [19]: 1.1 h
Activity (Homo sapiens [20]): -10.3%
AUC at 12 h [21]: 0.0294 µM·h
Activity (Rattus norvegicus [22]): inactive
Tmax [23]: 0.5 h
concentration at 12 h [24]: 0.273 nM
AUC at 12 h [25]: 0.0728 µM·h
AUC at 8 h [26]: 0.102 µM·h
